In PubChem BioAssay AID493149 (Broad Institute, 2011):
“And” between values parts separate entries of the source, which are not always exact repeats. Identical values can stand only once. Inconclusive results are not listed. The source made the active and inactive calls.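 The calls were made as follows: active = every repeat run gives a falling-signal curve whose half-maximal concentration stays within the set limit; inconclusive = runs disagree, flat moderate inhibition, or unreliable fit; inactive = flat weak response, opposite effect, or too weak.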

Tests used:
[1] = tested on: C. albicans CaCi-8 + fluconazole, Alamar Blue growth, 48 h; experiment: Candida CaCi-8 growth reduction under fluconazole – CaCi-8 strain, Alamar Blue, dry powder, set 9, dose response (AID 493149)
Procedure, shortened: (§1)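 System: fluconazole-resistant C. albicans strain CaCi-8; Times: 48 h compound growth at 37 °C, 2 h RT dye; Technique: Alamar Blue fluorescence, 1:200 final, Ex 544 nm, Em 590 nm.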

[2] = as above; settings: C. albicans CaCi-8 + fluconazole, Alamar Blue growth, 48 h
Procedure, shortened: as §1

Row | SMILES | AC50 [1] | activity change, negative = inhibition ([2]; at 26 µM (top of the series)) | also measured
1 | COC(=O)Cn1nc(-c2cccc(OC)c2)c2ccccc21 | 1.2 µM | – | –
2 | COC(=O)Cn1nc(-c2ccccc2)c2ccc(F)cc21 | 8.34 µM | – | –
3 | CCOC(=O)Cn1nc(-c2ccccc2)c2ccccc21 | – | -1.88% (inactive) | –
4 | COC(=O)Cn1nc(-c2cncnc2)c2ccccc21 | – | – | activity change, negative = inhibition ([2]; at 19.5 µM (top of the series)): -4.22% (inactive)
5 | COC(=O)Cn1c2ccccc2c2nc3n(c(=O)c21)CCS3 | 8.51 µM | – | –
6 | COC(=O)Cn1nc(-c2ccccc2)c2cc(OC)ccc21 | 18.6 µM | – | –
7 | CC(C)OC(=O)Cn1nc(-c2ccccc2)c2ccccc21 | – | 6.95% (inactive) | –
8 | COC(=O)[C@@H](C)n1nc(-c2ccccc2)c2ccccc21 (racemic) | 15.9 µM | – | –
9 | c1ccc(-c2nn(Cc3nn[nH]n3)c3ccccc23)cc1 | – | -10.1% (inactive) | –
10 | COC(=O)Cn1nc(-c2ccc(C(F)(F)F)cc2)c2ccccc21 | – | -7.01% (inactive) | –
11 | N#CCn1nc(-c2ccccc2)c2ccccc21 | – | -24.1% (inactive) | –
12 | COC(=O)Cn1nc(-c2ccc(OC)cc2)c2ccccc21 | 8.3 µM | – | –
13 | COC(=O)Cn1nc(-c2ccccc2)c2ccc(OC)cc21 | 12.7 µM | – | –
14 | COC(=O)Cn1nc(-c2cccc(C)c2)c2ccccc21 | 1.34 µM | – | –
15 | COC(=O)Cn1nc(-c2ccccc2C)c2ccccc21 | 6.96 µM | – | –
16 | COC(=O)Cn1nc(-c2ccc(F)cc2)c2ccccc21 | 8.21 µM | – | –
17 | O=C(Cn1nc(-c2ccccc2)c2ccccc21)Oc1ccccc1 | – | -1.98% (inactive) | –
18 | COC(=O)CCn1nc(-c2ccccc2)c2ccccc21 | – | -11.6% (inactive) | –
19 | COC(=O)Cn1nc(-c2ccccc2)c2ccccc21 | 2.18 µM | – | –
20 | c1ccc(-c2nn(Cc3ncco3)c3ccccc23)cc1 | – | 4.54% (inactive) | –
21 | O=C(Cn1c2ccccc2c2nc3n(c(=O)c21)CCS3)N1CCCC1 | 1.65 µM and 3.48 µM | – | –
22 | COC(=O)Cn1nc(-c2ccccc2)c2cc(F)ccc21 | 6.98 µM | – | –
23 | COC(=O)Cn1nc(-c2ccccc2)c2ccc(C)cc21 | 7.29 µM | – | –
24 | COC(=O)Cn1nc(-c2ccccc2OC)c2ccccc21 | 10.2 µM | – | –
25 | COC(=O)Cn1nc(-c2cccc(F)c2)c2ccccc21 | 2.14 µM | – | –
26 | COC(=O)Cn1nc(-c2ccccc2)c2cc(C)ccc21 | 5.33 µM | – | –
27 | COC(=O)Cn1nc(-c2ccccc2)c2ccc(C#N)cc21 | – | -13.5% (inactive) | –
28 | COC(=O)Cn1nc(-c2ccccc2)c2ccc(Cl)cc21 | 8.57 µM | – | –
29 | CC(C)(C)OC(=O)Cn1nc(-c2ccccc2)c2ccccc21 | – | 14.2% (inactive) | –
